Measurements pooled from the literature.
Lines come from different studies, so protocols differ.
Target: Tyrosine-protein kinase ITK/TSK (ITK, Homo sapiens, UniProt Q08881)
One construct used (Q08881 1-620): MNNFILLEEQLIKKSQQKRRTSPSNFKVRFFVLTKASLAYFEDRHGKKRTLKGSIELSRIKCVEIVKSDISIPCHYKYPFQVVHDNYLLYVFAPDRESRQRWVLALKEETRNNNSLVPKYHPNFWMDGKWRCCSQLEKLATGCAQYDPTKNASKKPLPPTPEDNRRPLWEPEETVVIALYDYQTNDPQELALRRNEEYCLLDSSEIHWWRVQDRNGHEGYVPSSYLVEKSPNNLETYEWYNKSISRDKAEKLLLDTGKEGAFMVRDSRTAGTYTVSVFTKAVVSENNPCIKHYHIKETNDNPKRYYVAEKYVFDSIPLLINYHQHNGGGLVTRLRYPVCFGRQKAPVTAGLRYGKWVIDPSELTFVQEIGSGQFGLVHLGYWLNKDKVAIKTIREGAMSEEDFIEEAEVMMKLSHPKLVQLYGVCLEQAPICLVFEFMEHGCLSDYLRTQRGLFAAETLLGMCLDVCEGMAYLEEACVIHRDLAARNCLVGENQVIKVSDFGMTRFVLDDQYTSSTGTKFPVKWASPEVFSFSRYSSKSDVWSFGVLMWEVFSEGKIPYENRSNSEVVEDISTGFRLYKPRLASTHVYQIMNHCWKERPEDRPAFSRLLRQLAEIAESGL

Structure (SMILES) | test | conditions | quantity | result
Cc1nn(C)cc1-c1nc2c(N3CCN(Cc4ccc(Cl)cc4)CC3)c(Cl)cnc2[nH]1 | binding, competition with immobilised ligand | 1 µM | remaining binding | 100%
COc1ncccc1-c1cnn2ccc(N3CCN(C(=O)OC(C)C)CC3)nc12 | binding, competition with immobilised ligand | 1 µM | remaining binding | 100%
O=c1[nH]c2ccccc2n1C1CCN(Cc2ccc(-c3[nH]c4cc5ncnc5cc4nc3-c3ccccc3)cc2)CC1 | cell-free assay | 0.5 µM | remaining signal | 99.8%
N#CC1(c2ccccn2)CCN(Cc2cc(C(=O)O)c(=O)n3ccccc23)CC1 | cell-free assay, competition with immobilised ligand | 1 µM | remaining binding | 100%
Cn1cc(-c2cccc(N3CCc4c(sc5c4CC(C)(C)C5)C3=O)c2CO)cc(Nc2ccncn2)c1=O | enzyme activity, inhibitor | 1 µM | inhibition | 6%
Nc1ncc(-c2nc(N3CCOCC3)nc(N3CCOCC3)n2)c(C(F)F)n1 | binding, competition with immobilised ligand | 10 µM | remaining binding | 44%
Cn1cc(-c2cc(F)cc(N3CCn4c(cc5c4CCCC5)C3=O)c2CO)cc(Nc2ccc(N3CCN(C4COC4)CC3)cn2)c1=O | enzyme activity, inhibitor | 0.1 µM | inhibition | 4%
CC(C)(C)c1cc(C=C(C#N)C#N)cc(Br)c1O | enzyme activity, inhibitor | 0.5 µM | remaining activity | 98.4%
Cn1cncc1[C@@](O)(COc1ccc(C#N)cc1-c1ccc(OC(F)(F)F)cc1)c1ccc(C#N)cc1 | cell-free assay, competition with immobilised ligand | 1 µM | remaining binding | 100%
